Source: ChEMBL document CHEMBL1811829, “Discovery of selective indole-based prostaglandin D₂ receptor antagonist” (Bioorg Med Chem, 2011)

What was measured:
Prostacyclin receptor = Prostacyclin receptor (Homo sapiens, UniProt P43119); assay: Displacement of [3H]-Iloprost from human IP receptor expressed in CHO cells after 30 mins by liquid scintillation counting; format: cell-based
Method in brief: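 Membranes from CHO cells expressing hIP were incubated with 5.0 nM [³H]Iloprost and compounds at various concentrations. Buffer was 50 mM Tris–HCl pH 7.5 with 1 mM EDTA and 10 mM MgCl₂, for 30 min at room temperature. Samples were filtered on GF/B, washed with 10 mM Tris–HCl/100 mM NaCl pH 7.5, dried 60 min at 60 °C and scintillation counted.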

[1] = molecular target: T1, Prostaglandin D2 receptor (Mus musculus, UniProt P70263); assay: Displacement of [3H]-PGD2 from mouse DP receptor expressed in CHO cells after 20 mins by liquid scintillation counting; format: cell-based
T1 sequence (P70263 whole entry): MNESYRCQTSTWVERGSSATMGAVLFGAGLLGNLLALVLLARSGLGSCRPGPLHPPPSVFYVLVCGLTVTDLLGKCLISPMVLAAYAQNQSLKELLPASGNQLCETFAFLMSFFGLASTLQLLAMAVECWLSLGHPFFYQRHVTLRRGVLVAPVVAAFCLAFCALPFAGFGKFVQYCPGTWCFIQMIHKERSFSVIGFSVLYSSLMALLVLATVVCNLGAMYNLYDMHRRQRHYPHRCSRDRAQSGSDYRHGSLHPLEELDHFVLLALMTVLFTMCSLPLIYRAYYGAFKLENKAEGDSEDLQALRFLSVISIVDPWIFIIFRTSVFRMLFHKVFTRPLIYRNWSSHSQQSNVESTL
Method in brief: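 Membranes from CHO cells stably expressing mDP were incubated with 2.5 nM [³H]PGD₂ and compounds at various concentrations. Buffer was 25 mM HEPES–NaOH pH 7.4 with 1 mM EDTA, 5 mM MgCl₂ and 10 mM MnCl₂, for 20 min at room temperature. Samples were filtered on GF/B and washed with Tris–HCl pH 7.4, NaCl, 0.01% BSA. Filters were dried 60 min at 60 °C and read by scintillation counting. Nonspecific binding was set with excess unlabeled PGD₂.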

[2] = molecular target: Prostaglandin F2-alpha receptor (Mus musculus, UniProt P43117); assay: Displacement of [3H]-PGF2-alpha from mouse FP receptor expressed in CHO cells after 60 mins by liquid scintillation counting; format: cell-based
Prostaglandin F2-alpha receptor, sequence (P43117 whole entry): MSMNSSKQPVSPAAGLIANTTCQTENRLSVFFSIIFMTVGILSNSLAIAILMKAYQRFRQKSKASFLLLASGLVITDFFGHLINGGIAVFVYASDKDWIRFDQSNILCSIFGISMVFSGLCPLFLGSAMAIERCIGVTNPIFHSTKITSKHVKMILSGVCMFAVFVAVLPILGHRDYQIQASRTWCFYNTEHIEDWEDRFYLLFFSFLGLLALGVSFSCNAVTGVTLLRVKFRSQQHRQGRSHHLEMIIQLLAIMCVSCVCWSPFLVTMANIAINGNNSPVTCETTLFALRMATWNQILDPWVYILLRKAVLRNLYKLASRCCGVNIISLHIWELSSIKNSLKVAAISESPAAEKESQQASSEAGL
Method in brief: (§1)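 Membranes from CHO cells stably expressing mEP1, mEP2, mEP3a, mEP4 or mFP were used. The radioligand was 2.5 nM [³H]PGE₂ for EP receptors and 2.5 nM [³H]PGF2α for FP. Buffer was 10 mM KH₂PO₄–KOH pH 6.0 with 1 mM EDTA, 10 mM MgCl₂ and 100 mM NaCl. Incubation was at room temperature, 20 min for mEP1 and 60 min for the others. Samples were filtered on GF/B, washed with phosphate/NaCl pH 6.0, dried 60 min at 60 °C and scintillation counted.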

[3] = molecular target: Prostaglandin E2 receptor EP4 subtype (Mus musculus, UniProt P32240); assay: Displacement of [3H]-PGE2 from mouse EP4 receptor expressed in CHO cells after 60 mins by liquid scintillation counting; format: cell-based; method in brief: as §1
Prostaglandin E2 receptor EP4 subtype, sequence (P32240 whole entry): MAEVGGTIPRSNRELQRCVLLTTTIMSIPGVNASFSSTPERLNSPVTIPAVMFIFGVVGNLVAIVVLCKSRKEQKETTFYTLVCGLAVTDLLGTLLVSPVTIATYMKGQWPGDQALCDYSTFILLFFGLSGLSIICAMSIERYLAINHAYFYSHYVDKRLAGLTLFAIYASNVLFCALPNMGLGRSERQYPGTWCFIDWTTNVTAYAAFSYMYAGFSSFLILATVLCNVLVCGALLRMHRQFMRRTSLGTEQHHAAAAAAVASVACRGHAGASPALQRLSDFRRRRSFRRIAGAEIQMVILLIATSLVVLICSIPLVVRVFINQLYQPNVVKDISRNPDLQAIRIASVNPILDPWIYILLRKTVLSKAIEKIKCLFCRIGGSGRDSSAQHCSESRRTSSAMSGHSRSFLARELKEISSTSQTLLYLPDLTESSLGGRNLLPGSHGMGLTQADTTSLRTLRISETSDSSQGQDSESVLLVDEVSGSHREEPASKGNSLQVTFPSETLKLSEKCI

[4] = molecular target: T2, Prostaglandin E2 receptor EP3 subtype (Mus musculus, UniProt P30557); assay: Displacement of [3H]-PGE2 from mouse EP3 receptor expressed in CHO cells after 60 mins by liquid scintillation counting; format: cell-based; method in brief: as §1
T2 sequence (P30557 whole entry): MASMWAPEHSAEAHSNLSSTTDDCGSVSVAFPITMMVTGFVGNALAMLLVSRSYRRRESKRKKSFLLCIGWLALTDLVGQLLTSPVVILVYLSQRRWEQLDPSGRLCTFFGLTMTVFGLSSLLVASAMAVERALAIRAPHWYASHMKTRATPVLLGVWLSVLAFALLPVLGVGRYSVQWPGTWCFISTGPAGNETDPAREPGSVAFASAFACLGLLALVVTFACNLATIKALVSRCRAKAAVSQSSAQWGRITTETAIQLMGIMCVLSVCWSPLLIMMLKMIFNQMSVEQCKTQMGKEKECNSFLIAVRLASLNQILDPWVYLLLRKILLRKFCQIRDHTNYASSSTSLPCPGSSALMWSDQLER

[5] = molecular target: T3, Prostaglandin E2 receptor EP1 subtype (Mus musculus, UniProt P35375); assay: Displacement of [3H]-PGE2 from mouse EP1 receptor expressed in CHO cells after 20 mins by liquid scintillation counting; format: cell-based; method in brief: as §1
T3 sequence (P35375 whole entry): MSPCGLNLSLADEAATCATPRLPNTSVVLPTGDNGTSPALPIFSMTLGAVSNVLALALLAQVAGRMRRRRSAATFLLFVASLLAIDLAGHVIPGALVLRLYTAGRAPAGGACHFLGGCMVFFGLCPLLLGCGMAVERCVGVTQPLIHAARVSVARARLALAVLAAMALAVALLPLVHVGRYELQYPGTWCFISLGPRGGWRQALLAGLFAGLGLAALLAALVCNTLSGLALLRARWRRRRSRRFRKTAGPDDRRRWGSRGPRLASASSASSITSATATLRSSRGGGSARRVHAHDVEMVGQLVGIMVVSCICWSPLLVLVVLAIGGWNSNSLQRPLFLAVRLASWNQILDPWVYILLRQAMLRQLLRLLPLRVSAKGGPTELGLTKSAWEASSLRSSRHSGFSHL

Thromboxane A2 receptor = molecular target: T4, Thromboxane A2 receptor (Homo sapiens, UniProt P21731); assay: Displacement of [3H]-SQ29548 from human TP receptor expressed in CHO cells after 30 mins by liquid scintillation counting; format: cell-based
T4 sequence (P21731 whole entry): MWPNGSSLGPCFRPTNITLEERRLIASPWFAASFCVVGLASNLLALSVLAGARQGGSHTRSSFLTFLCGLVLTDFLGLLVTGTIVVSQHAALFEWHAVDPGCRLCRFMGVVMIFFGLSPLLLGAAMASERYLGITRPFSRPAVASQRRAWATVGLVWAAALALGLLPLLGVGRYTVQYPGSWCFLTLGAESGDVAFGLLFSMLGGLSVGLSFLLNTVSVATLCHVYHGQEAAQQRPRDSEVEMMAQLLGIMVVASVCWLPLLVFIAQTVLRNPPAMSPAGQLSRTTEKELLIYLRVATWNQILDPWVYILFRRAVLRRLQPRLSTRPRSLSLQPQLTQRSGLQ
Method in brief: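 Membranes from CHO cells expressing hTP were incubated with 5.0 nM [³H]-SQ29548 and compounds at various concentrations. Buffer was 10 mM Tris–HCl pH 7.5 with 100 mM NaCl, for 30 min at room temperature. Samples were filtered on GF/B, washed with the same buffer, dried 60 min at 60 °C and scintillation counted. Nonspecific binding was set with excess unlabeled SQ29548.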

[6] = molecular target: Prostaglandin E2 receptor EP2 subtype (Mus musculus, UniProt Q62053); assay: Displacement of [3H]-PGE2 from mouse EP2 receptor expressed in CHO cells after 60 mins by liquid scintillation counting; format: cell-based; method in brief: as §1
Prostaglandin E2 receptor EP2 subtype, sequence (Q62053 whole entry): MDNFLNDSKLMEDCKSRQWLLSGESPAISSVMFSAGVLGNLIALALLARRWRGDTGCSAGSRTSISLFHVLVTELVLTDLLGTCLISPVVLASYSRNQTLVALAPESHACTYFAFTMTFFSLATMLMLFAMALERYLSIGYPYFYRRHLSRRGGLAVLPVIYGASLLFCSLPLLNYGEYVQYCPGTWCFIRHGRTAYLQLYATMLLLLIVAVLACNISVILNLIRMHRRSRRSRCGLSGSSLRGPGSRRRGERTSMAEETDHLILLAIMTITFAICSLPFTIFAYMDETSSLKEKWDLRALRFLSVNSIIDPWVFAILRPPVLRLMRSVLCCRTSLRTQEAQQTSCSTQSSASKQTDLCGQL

[7] = molecular target: T1, Prostaglandin D2 receptor; assay: Antagonist activity at mouse DP receptor expressed in CHO cells assessed as inhibition of PGD2-induced cAMP accumulation after 10 mins by enzyme immunoassay in the presence of 0.1% BSA; format: functional, cell-based
Method in brief: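 CHO cells stably expressing mDP were seeded at 1 × 10⁵ cells/well and grown 2 days. They were preincubated about 10 min at 37 °C in MEM with Diclofenac, then given assay medium (MEM, 0.1% BSA, 1 mM IBMX, Diclofenac). Test compound at various concentrations plus 10 nM PGD₂ was added for 10 min at 37 °C. The reaction was stopped with ice-cold 10% TCA and TCA was extracted. cAMP was measured by EIA. IC50 came from cAMP relative to the PGD₂-only maximum.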

Prostacyclin receptor, sequence (P43119 whole entry): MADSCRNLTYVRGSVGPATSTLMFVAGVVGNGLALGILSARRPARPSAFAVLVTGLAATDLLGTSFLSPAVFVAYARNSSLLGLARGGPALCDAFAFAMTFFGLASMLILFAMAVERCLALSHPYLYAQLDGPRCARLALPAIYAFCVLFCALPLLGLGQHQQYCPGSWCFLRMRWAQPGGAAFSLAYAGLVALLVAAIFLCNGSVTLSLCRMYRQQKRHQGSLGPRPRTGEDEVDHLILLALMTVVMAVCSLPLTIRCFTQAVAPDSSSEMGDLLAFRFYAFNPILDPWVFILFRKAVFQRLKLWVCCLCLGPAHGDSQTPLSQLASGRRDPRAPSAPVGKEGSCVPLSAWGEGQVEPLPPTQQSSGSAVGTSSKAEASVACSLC

Structure (SMILES) | Ki (Prostacyclin receptor) [nM] | Ki [1] [nM] | Ki [2] [nM] | Ki [3] [nM] | Ki [4] [nM] | Ki [5] [nM] | Ki (Thromboxane A2 receptor) [nM] | Ki [6] [nM] | IC50 [7] [nM]
Cc1c(CC(=O)O)c2ccccc2n1C(=O)c1ccc(OC[C@@H]2CN(C)c3ccccc3O2)cc1 | 200 | 7.7 | 2100 | > 10000 | 1700 | > 10000 | > 10000 | 210 | 
Cc1c(CC(=O)O)c2cc(Cl)ccc2n1C(=O)c1ccc(OC[C@@H]2CN(C)c3ccccc3O2)cc1 | 49 | 29 | 2200 | > 10000 | > 10000 | > 10000 |  | 330 | 3.1
COc1ccc2c(c1)c(CC(=O)O)c(C)n2C(=O)c1ccc(OC[C@@H]2CN(C)c3ccccc3O2)cc1 | 1000 | 9.9 |  | 3000 | 2500 | > 10000 |  | 310 | 
Cc1c(CC(=O)O)c2ccccc2n1C(=O)c1ccc(OC[C@@H]2CN(C)c3ccccc3O2)cc1F | 110 | 3.8 |  |  |  |  |  |  | 2.5
Cc1cc(C(=O)n2c(C)c(CC(=O)O)c3ccccc32)ccc1OC[C@@H]1CN(C)c2ccccc2O1 | 72 | 140 |  |  |  |  |  |  | 
Cc1c(CC(=O)O)c2ccccc2n1C(=O)c1ccc(OC[C@@H]2CN(C)c3ccccc3O2)c(Cl)c1 | 91 | 380 |  |  |  |  |  |  | 
Cc1c(CC(=O)O)c2ccccc2n1C(=O)c1ccc(OC[C@@H]2CN(C)c3ccccc3O2)c(F)c1 | 210 | 240 |  |  |  |  |  |  | 
COc1cc(C(=O)n2c(C)c(CC(=O)O)c3ccccc32)ccc1OC[C@@H]1CN(C)c2ccccc2O1 | 430 | 340 |  |  |  |  |  |  | 
Cc1c(OC[C@@H]2CN(C)c3ccccc3O2)ccc(C(=O)n2c(C)c(CC(=O)O)c3ccccc32)c1C | 98 | 380 |  |  |  |  |  |  | 
Cc1cc(C(=O)n2c(C)c(CC(=O)O)c3ccccc32)c(C)cc1OC[C@@H]1CN(C)c2ccccc2O1 | 94 | 360 |  |  |  |  |  |  | 
Cc1cc(OC[C@@H]2CN(C)c3ccccc3O2)ccc1C(=O)n1c(C)c(CC(=O)O)c2cc(F)ccc21 | 130 | 2.7 |  |  |  |  |  |  | 3.2
Cc1c(CC(=O)O)c2cc(F)ccc2n1C(=O)c1ccc(OC[C@@H]2CN(C)c3ccccc3O2)cc1F | 320 | 3.8 |  |  |  |  |  |  | 0.7
Cc1cc(C(=O)n2c(C)c(CC(=O)O)c3cc(F)ccc32)ccc1OC[C@@H]1CN(C)c2ccccc2O1 | 160 | 59 |  |  |  |  |  |  | 42
COc1cc(C(=O)n2c(C)c(CC(=O)O)c3cc(F)ccc32)ccc1OC[C@@H]1CN(C)c2ccccc2O1 | 1500 |  |  |  |  |  |  |  | 68
Cc1c(OC[C@@H]2CN(C)c3ccccc3O2)ccc(C(=O)n2c(C)c(CC(=O)O)c3cc(F)ccc32)c1C | 230 |  |  |  |  |  |  |  | 32
Cc1cc(C(=O)n2c(C)c(CC(=O)O)c3cc(F)ccc32)c(C)cc1OC[C@@H]1CN(C)c2ccccc2O1 | 93 | 14 |  |  |  |  |  |  | 2.8
Cc1cc(OC[C@@H]2COc3ccccc3O2)ccc1C(=O)n1c(C)c(CC(=O)O)c2ccccc21 | 570 | 22 |  |  |  |  |  |  | 3.8
Cc1cc(OC[C@@H]2COc3ccccc32)ccc1C(=O)n1c(C)c(CC(=O)O)c2ccccc21 | 2100 | 43 |  |  |  |  |  |  | 72
Cc1cc(OC[C@@H]2Cc3ccccc3O2)ccc1C(=O)n1c(C)c(CC(=O)O)c2ccccc21 | 280 | 7.1 |  |  |  |  |  |  | 7
Cc1cc(OCC2Oc3ccccc3O2)ccc1C(=O)n1c(C)c(CC(=O)O)c2ccccc21 | 3000 |  |  |  |  |  |  |  | 43
Cc1cc(OCC2Cc3ccccc3N2C)ccc1C(=O)n1c(C)c(CC(=O)O)c2ccccc21 (configuration not stated) | > 10000 |  |  |  |  |  |  |  | 6.2
CCN1c2ccccc2CC1COc1ccc(C(=O)n2c(C)c(CC(=O)O)c3ccccc32)c(C)c1 (configuration not stated) | 5100 | 22 |  |  |  |  |  |  | 3.1
Cc1cc(OC[C@@H]2COc3ccc(F)cc32)ccc1C(=O)n1c(C)c(CC(=O)O)c2ccccc21 | 520 | 5.4 |  |  |  |  |  |  | 1.8
COc1ccc2c(c1)c(CC(=O)O)c(C)n2C(=O)c1ccc(Cl)cc1 [INDOMETHACIN] |  | > 10000 |  | > 10000 | > 10000 | > 10000 |  | > 10000 | 
